Measurements published in ChEMBL document CHEMBL3853327 (J Med Chem, 2016).

Experiments:
[1] = tested on: Human immunodeficiency virus 1; experiment: Potency index, ratio of ETV EC50 to compound EC50 for HIV1 3B harboring reverse transcriptase Y181C mutant infected in human MT4 cells; type: functional
[2] = Selectivity index, ratio of CC50 for human mock-infected MT4 cells to EC50 for HIV1 3B harboring reverse transcriptase E138K mutant infected in human MT4 cells; type: toxicity, cell-based; conditions: MT4 cells (mock-infected for CC50, HIV-1 infected for EC50)
Method in brief: (§1)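 Selectivity index is CC50/EC50. CC50 is the concentration that reduces OD540 of mock-infected MT-4 cells by 50% in the 5-day MTT assay. EC50 is the 50% protection from virus-induced cytopathicity, measured in parallel on infected wells.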

[3] = tested on: Human immunodeficiency virus 1; experiment: Potency index, ratio of ETV EC50 to compound EC50 for HIV1 3B harboring reverse transcriptase YI88L mutant infected in human MT4 cells; type: functional
[4] = tested on: Human immunodeficiency virus 1; experiment: Potency index, ratio of ETV EC50 to compound EC50 for HIV1 3B harboring reverse transcriptase E138K mutant infected in human MT4 cells; type: functional
[5] = tested on: Human immunodeficiency virus 1; experiment: Antiviral activity against HIV1 3B harboring reverse transcriptase K103N mutant infected in human MT4 cells assessed as protection against virus induced cytotoxicity after 5 days by MTT assay; type: functional, cell-based; conditions: Human immunodeficiency virus 1, 3B, MT4, 120 h
Method in brief: (§2)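 MTT cytopathicity assay in MT-4 cells (6 × 10^5 cells/mL). Compounds serially diluted 5-fold in triplicate wells, run in parallel on infected and mock-infected cells. Virus added at 100−300 CCID50 per well. Viability read spectrophotometrically at 540 and 690 nm after 5 days, using the median OD of three wells. EC50 is the concentration giving 50% protection from viral cytopathogenicity.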

[6] = Selectivity index, ratio of CC50 for human mock-infected MT4 cells to EC50 for HIV1 3B harboring reverse transcriptase L100I mutant infected in human MT4 cells; type: toxicity, cell-based; conditions: MT4 cells (mock-infected for CC50, HIV-1 infected for EC50); method in brief: as §1
[7] = Selectivity index, ratio of CC50 for human mock-infected MT4 cells to EC50 for HIV1 3B harboring reverse transcriptase Y188L mutant infected in human MT4 cells; type: toxicity, cell-based; conditions: MT4 cells (mock-infected for CC50, HIV-1 infected for EC50); method in brief: as §1
[8] = Selectivity index, ratio of CC50 for human mock-infected MT4 cells to EC50 for HIV1 3B harboring reverse transcriptase K103N mutant infected in human MT4 cells; type: toxicity, cell-based; conditions: MT4 cells (mock-infected for CC50, HIV-1 infected for EC50); method in brief: as §1
[9] = tested on: Human immunodeficiency virus 1; experiment: Antiviral activity against HIV1 3B harboring reverse transcriptase Y188L mutant infected in human MT4 cells assessed as protection against virus induced cytotoxicity after 5 days by MTT assay; type: functional, cell-based; conditions: Human immunodeficiency virus 1, 3B, MT4, 120 h; method in brief: as §2
[10] = tested on: Human immunodeficiency virus 1; experiment: Antiviral activity against HIV1 3B harboring reverse transcriptase E138K mutant infected in human MT4 cells assessed as protection against virus induced cytotoxicity after 5 days by MTT assay; type: functional, cell-based; conditions: Human immunodeficiency virus 1, 3B, MT4, 120 h; method in brief: as §2
[11] = Selectivity index, ratio of CC50 for human mock-infected MT4 cells to EC50 for wild type HIV1 3B harboring reverse transcriptase infected in human MT4 cells; type: toxicity, cell-based; conditions: MT4 cells (mock-infected for CC50, HIV-1 infected for EC50); method in brief: as §1
[12] = tested on: Human immunodeficiency virus 1; experiment: Antiviral activity against HIV1 3B harboring reverse transcriptase L100I mutant infected in human MT4 cells assessed as protection against virus induced cytotoxicity after 5 days by MTT assay; type: functional, cell-based; conditions: Human immunodeficiency virus 1, 3B, MT4, 120 h; method in brief: as §2
[13] = tested on: Human immunodeficiency virus 1; experiment: Antiviral activity against HIV1 3B harboring reverse transcriptase Y181C mutant infected in human MT4 cells assessed as protection against virus induced cytotoxicity after 5 days by MTT assay; type: functional, cell-based; conditions: Human immunodeficiency virus 1, 3B, MT4, 120 h
Method in brief: as §2, with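 “wells.” for “wells. EC50 is the concentration giving 50% protection from viral cytopathogenicity.”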

[14] = Selectivity index, ratio of CC50 for human mock-infected MT4 cells to EC50 for HIV1 RES056 harboring reverse transcriptase K103N/Y181C double mutant infected in human MT4 cells; type: toxicity, cell-based; conditions: MT4 cells (mock-infected for CC50, HIV-1 infected for EC50); method in brief: as §1
[15] = Selectivity index, ratio of CC50 for human mock-infected MT4 cells to EC50 for HIV1 3B harboring reverse transcriptase F227L/V106A double mutant infected in human MT4 cells; type: toxicity, cell-based; conditions: MT4 cells (mock-infected for CC50, HIV-1 infected for EC50); method in brief: as §1
[16] = Selectivity index, ratio of CC50 for human mock-infected MT4 cells to EC50 for HIV1 3B harboring reverse transcriptase Y181C mutant infected in human MT4 cells; type: toxicity, cell-based; conditions: MT4 cells (mock-infected for CC50, HIV-1 infected for EC50); method in brief: as §1
[17] = Antiviral activity against HIV2 ROD harboring reverse transcriptase infected in human MT4 cells assessed as protection against virus induced cytotoxicity after 5 days by MTT assay; type: functional, cell-based, Human immunodeficiency virus type 2 (ISOLATE ROD); conditions: Human immunodeficiency virus 2, MT4, 120 h; method in brief: as §2
[18] = tested on: Human immunodeficiency virus 1; experiment: Antiviral activity against HIV1 3B harboring reverse transcriptase F227L/V106A double mutant infected in human MT4 cells assessed as protection against virus induced cytotoxicity after 5 days by MTT assay; type: functional, cell-based; conditions: Human immunodeficiency virus 1, 3B, MT4, 120 h; method in brief: as §2
[19] = Cytotoxicity against human mock-infected MT4 cells assessed as reduction in cell viability after 5 days by MTT assay; type: toxicity, cell-based
Method in brief: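 Mock-infected MT-4 cells (6 × 10^5 cells/mL at seeding) with serial 5-fold compound dilutions in triplicate wells. Viability read by MTT after 5 days, absorbance at 540 and 690 nm, median OD of three wells. CC50 is the concentration reducing OD540 of mock-infected cells by 50%.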

[20] = tested on: Human immunodeficiency virus 1; experiment: Antiviral activity against wild type HIV1 3B harboring reverse transcriptase infected in human MT4 cells assessed as protection against virus induced cytotoxicity after 5 days by MTT assay; type: functional, cell-based; conditions: Human immunodeficiency virus 1, 3B, MT4, 120 h
Method in brief: as §2, with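 “wells.” for “wells. EC50 is the concentration giving 50% protection from viral cytopathogenicity.”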

Question: With `CNS(=O)(=O)c1ccc(CN2CCC(Nc3nc(Oc4c(C)cc(C#N)cc4C)c4sccc4n3)CC2)cc1` as the compound, how does the “Ratio EC50” value [1] read?
Answer: 2

Question: What about the selectivity ratio [2] of the same compound?
Answer: 665

Question: And the “Ratio EC50” value [3]?
Answer: 2

Question: And the “Ratio EC50” value [4]?
Answer: 2

Question: What about the EC50 [5] of the same compound?
Answer: 1.5 nM

Question: And the selectivity ratio [6]?
Answer: 972

Question: What about the selectivity ratio [7] of the same compound?
Answer: 647

Question: What about the selectivity ratio [8] of the same compound?
Answer: 2880

Question: And the EC50 [9]?
Answer: 6.8 nM

Question: What about the EC50 [10] of the same compound?
Answer: 6.6 nM

Question: And the selectivity ratio [11]?
Answer: 2790

Question: And the EC50 [12]?
Answer: 4.5 nM

Question: What about the EC50 [13] of the same compound?
Answer: 4.8 nM

Question: What about the selectivity ratio [14] of the same compound?
Answer: 136

Question: And the selectivity ratio [15]?
Answer: 1090

Question: What about the selectivity ratio [16] of the same compound?
Answer: 911

Question: And the EC50 [17]?
Answer: > 4420 nM

Question: And the EC50 [18]?
Answer: 4.1 nM

Question: What about the CC50 at 120 h [19] of the same compound?
Answer: 4420 nM

Question: What about the EC50 [20] of the same compound?
Answer: 1.5 nM
